In ChEMBL document CHEMBL1136122, “Are 5'-O-carbamate-2',3'-dideoxythiacytidine new anti-HIV and anti-HBV nucleoside drugs or prodrugs?” (Bioorg Med Chem Lett, 2003):

Tested on: HepG2
Assay: In vitro concentration required to inhibit HBV DNA secretion by HepG2.2.15 transfected by HBV
Format: functional, cell-based
Details: Homo sapiens; call rule not given here
Procedure, shortened: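 Used HepG2.2.15 cells stably transfected with HBV, following a standard procedure. EC50 is the concentration giving 50% inhibition of HBV DNA secretion, reported with standard deviation.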

Row | Structure (SMILES) | EC50 [nM]
1 | NCCCOC(=O)OCC1OC(n2ccc(N)nc2=O)CS1 (centres undefined) | 500
2 | Nc1ccn(C2CSC(COC(=O)NCCCO)O2)c(=O)n1 (centres undefined) | 1000
3 | Nc1ccn(C2CSC(COC(=O)NCCCCCCO)O2)c(=O)n1 (centres undefined) | 5000
4 | Nc1ccn([C@@H]2CS[C@H](CO)O2)c(=O)n1 [LAMIVUDINE] | 400
5 | CCCCNC(=O)OCC1OC(n2ccc(N)nc2=O)CS1 (centres undefined) | 1000
6 | NCCCCNC(=O)OCC1OC(n2ccc(N)nc2=O)CS1 (centres undefined) | 1000
7 | CCCNC(=O)OCC1OC(n2ccc(N)nc2=O)CS1 (centres undefined) | 5000
8 | Nc1ccn(C2CSC(COC(=O)NCP(=O)(O)O)O2)c(=O)n1 (centres undefined) | 5000
9 | NCCCNC(=O)OCC1OC(n2ccc(N)nc2=O)CS1 (centres undefined) | 1000
10 | Nc1ccn(C2CSC(COC(=O)NCCCCO)O2)c(=O)n1 (centres undefined) | 5000
11 | CCOP(=O)(CNC(=O)OCC1OC(n2ccc(N)nc2=O)CS1)OCC (centres undefined) | > 5000
12 | NCCCCOC(=O)OCC1OC(n2ccc(N)nc2=O)CS1 (centres undefined) | 1000

Tested on: MT4
Assay: In vitro concentration required to cause death of uninfected MT-4 cell
Format: functional
Details: Homo sapiens

Row | Structure (SMILES) | CC50 [µM]
13 | NCCCOC(=O)OCC1OC(n2ccc(N)nc2=O)CS1 (centres undefined) | > 17
14 | Nc1ccn(C2CSC(COC(=O)NCCCO)O2)c(=O)n1 (centres undefined) | > 281
15 | Nc1ccn(C2CSC(COC(=O)NCCCCCCO)O2)c(=O)n1 (centres undefined) | > 208
16 | Nc1ccn([C@@H]2CS[C@H](CO)O2)c(=O)n1 [LAMIVUDINE] | > 44
17 | CCCCNC(=O)OCC1OC(n2ccc(N)nc2=O)CS1 (centres undefined) | > 283
18 | NCCCCNC(=O)OCC1OC(n2ccc(N)nc2=O)CS1 (centres undefined) | > 218
19 | CCCNC(=O)OCC1OC(n2ccc(N)nc2=O)CS1 (centres undefined) | > 285
20 | Nc1ccn(C2CSC(COC(=O)NCP(=O)(O)O)O2)c(=O)n1 (centres undefined) | > 322
21 | NCCCNC(=O)OCC1OC(n2ccc(N)nc2=O)CS1 (centres undefined) | > 282
22 | Nc1ccn(C2CSC(COC(=O)NCCCCO)O2)c(=O)n1 (centres undefined) | > 217
23 | CCOP(=O)(CNC(=O)OCC1OC(n2ccc(N)nc2=O)CS1)OCC (centres undefined) | > 233
24 | NCCCCOC(=O)OCC1OC(n2ccc(N)nc2=O)CS1 (centres undefined) | > 218

Tested on: MT4
Assay: In vitro concentration required to inhibit the cytopathicity of HIV-1 IIIB on MT-4 cell; NA=no activity
Format: functional, cell-based, Homo sapiens
Details: not given
Procedure, shortened: (§1)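 EC50 is reported with standard deviation. In MT-4 cells it is 50% protection from HIV-1 cytopathicity. In PBMCs it is 50% inhibition of HIV-1 replication.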

Row | Structure (SMILES) | EC50
25 | Nc1ccn(C2CSC(COC(=O)NCP(=O)(O)O)O2)c(=O)n1 (centres undefined) | Not Active

Tested on: MT4
Assay: In vitro concentration required to inhibit the cytopathicity of HIV-1 IIIB on MT-4 cell
Format: functional, cell-based
Details: Homo sapiens
Procedure, shortened: as §1

Row | Structure (SMILES) | EC50 [µM]
26 | NCCCOC(=O)OCC1OC(n2ccc(N)nc2=O)CS1 (centres undefined) | 0.3
27 | Nc1ccn(C2CSC(COC(=O)NCCCO)O2)c(=O)n1 (centres undefined) | > 254
28 | Nc1ccn(C2CSC(COC(=O)NCCCCCCO)O2)c(=O)n1 (centres undefined) | 75
29 | Nc1ccn([C@@H]2CS[C@H](CO)O2)c(=O)n1 [LAMIVUDINE] | 0.4
30 | CCCCNC(=O)OCC1OC(n2ccc(N)nc2=O)CS1 (centres undefined) | 26
31 | NCCCCNC(=O)OCC1OC(n2ccc(N)nc2=O)CS1 (centres undefined) | 15
32 | CCCNC(=O)OCC1OC(n2ccc(N)nc2=O)CS1 (centres undefined) | 32
33 | NCCCNC(=O)OCC1OC(n2ccc(N)nc2=O)CS1 (centres undefined) | 27
34 | Nc1ccn(C2CSC(COC(=O)NCCCCO)O2)c(=O)n1 (centres undefined) | > 200
35 | CCOP(=O)(CNC(=O)OCC1OC(n2ccc(N)nc2=O)CS1)OCC (centres undefined) | 126
36 | NCCCCOC(=O)OCC1OC(n2ccc(N)nc2=O)CS1 (centres undefined) | 0.8

Tested on: not listed separately
Assay: In vitro concentration required to cause death of uninfected PBMCs cell (peripheral blood mononuclear cells)
Format: functional
Details: Homo sapiens, PBMC

Row | Structure (SMILES) | CC50 [µM]
37 | NCCCOC(=O)OCC1OC(n2ccc(N)nc2=O)CS1 (centres undefined) | > 10
38 | Nc1ccn(C2CSC(COC(=O)NCCCO)O2)c(=O)n1 (centres undefined) | > 10
39 | Nc1ccn(C2CSC(COC(=O)NCCCCCCO)O2)c(=O)n1 (centres undefined) | > 10
40 | Nc1ccn([C@@H]2CS[C@H](CO)O2)c(=O)n1 [LAMIVUDINE] | > 10
41 | CCCCNC(=O)OCC1OC(n2ccc(N)nc2=O)CS1 (centres undefined) | > 10
42 | NCCCCNC(=O)OCC1OC(n2ccc(N)nc2=O)CS1 (centres undefined) | > 10
43 | CCCNC(=O)OCC1OC(n2ccc(N)nc2=O)CS1 (centres undefined) | > 10
44 | Nc1ccn(C2CSC(COC(=O)NCP(=O)(O)O)O2)c(=O)n1 (centres undefined) | > 10
45 | NCCCNC(=O)OCC1OC(n2ccc(N)nc2=O)CS1 (centres undefined) | > 10
46 | Nc1ccn(C2CSC(COC(=O)NCCCCO)O2)c(=O)n1 (centres undefined) | > 10
47 | CCOP(=O)(CNC(=O)OCC1OC(n2ccc(N)nc2=O)CS1)OCC (centres undefined) | > 10
48 | NCCCCOC(=O)OCC1OC(n2ccc(N)nc2=O)CS1 (centres undefined) | > 10

Tested on: not listed separately
Assay: In vitro concentration required to inhibit the HIV-1 LA1 replication on PBMCs cell (peripheral blood mononuclear cells)
Format: functional, cell-based
Details: Homo sapiens, PBMC
Procedure, shortened: as §1

Row | Structure (SMILES) | EC50 [µM]
49 | NCCCOC(=O)OCC1OC(n2ccc(N)nc2=O)CS1 (centres undefined) | 0.01
50 | Nc1ccn(C2CSC(COC(=O)NCCCO)O2)c(=O)n1 (centres undefined) | > 10
51 | Nc1ccn(C2CSC(COC(=O)NCCCCCCO)O2)c(=O)n1 (centres undefined) | 10
52 | Nc1ccn([C@@H]2CS[C@H](CO)O2)c(=O)n1 [LAMIVUDINE] | 0.01
53 | CCCCNC(=O)OCC1OC(n2ccc(N)nc2=O)CS1 (centres undefined) | 5
54 | NCCCCNC(=O)OCC1OC(n2ccc(N)nc2=O)CS1 (centres undefined) | 10
55 | CCCNC(=O)OCC1OC(n2ccc(N)nc2=O)CS1 (centres undefined) | 10
56 | Nc1ccn(C2CSC(COC(=O)NCP(=O)(O)O)O2)c(=O)n1 (centres undefined) | > 10
57 | NCCCNC(=O)OCC1OC(n2ccc(N)nc2=O)CS1 (centres undefined) | 1
58 | Nc1ccn(C2CSC(COC(=O)NCCCCO)O2)c(=O)n1 (centres undefined) | > 10
59 | CCOP(=O)(CNC(=O)OCC1OC(n2ccc(N)nc2=O)CS1)OCC (centres undefined) | 10
60 | NCCCCOC(=O)OCC1OC(n2ccc(N)nc2=O)CS1 (centres undefined) | 0.1

Tested on: not listed separately
Assay: Selectivity (CC50/EC50) for death of uninfected MT4 cell to that of inhibition of cytopathicity of HIV-1 IIIB on MT-4 cell
Format: functional
Details: not given

Row | Structure (SMILES) | SI
61 | NCCCOC(=O)OCC1OC(n2ccc(N)nc2=O)CS1 (centres undefined) | >57
62 | Nc1ccn(C2CSC(COC(=O)NCCCCCCO)O2)c(=O)n1 (centres undefined) | >3
63 | Nc1ccn([C@@H]2CS[C@H](CO)O2)c(=O)n1 [LAMIVUDINE] | >107
64 | CCCCNC(=O)OCC1OC(n2ccc(N)nc2=O)CS1 (centres undefined) | >11
65 | NCCCCNC(=O)OCC1OC(n2ccc(N)nc2=O)CS1 (centres undefined) | >14
66 | CCCNC(=O)OCC1OC(n2ccc(N)nc2=O)CS1 (centres undefined) | >9
67 | NCCCNC(=O)OCC1OC(n2ccc(N)nc2=O)CS1 (centres undefined) | >10
68 | CCOP(=O)(CNC(=O)OCC1OC(n2ccc(N)nc2=O)CS1)OCC (centres undefined) | >2
69 | NCCCCOC(=O)OCC1OC(n2ccc(N)nc2=O)CS1 (centres undefined) | >260

Tested on: not listed separately
Assay: Selectivity (CC50/EC50) for death of uninfected PBMCs to that of inhibition of […] of HIV-1 LA1 on PBMCs (peripheral blood mononuclear cells)
Format: functional
Details: not given

Row | Structure (SMILES) | SI
70 | NCCCOC(=O)OCC1OC(n2ccc(N)nc2=O)CS1 (centres undefined) | >1000
71 | Nc1ccn(C2CSC(COC(=O)NCCCO)O2)c(=O)n1 (centres undefined) | >1
72 | Nc1ccn(C2CSC(COC(=O)NCCCCCCO)O2)c(=O)n1 (centres undefined) | >1
73 | Nc1ccn([C@@H]2CS[C@H](CO)O2)c(=O)n1 [LAMIVUDINE] | >1000
74 | CCCCNC(=O)OCC1OC(n2ccc(N)nc2=O)CS1 (centres undefined) | >2
75 | NCCCCNC(=O)OCC1OC(n2ccc(N)nc2=O)CS1 (centres undefined) | >1
76 | CCCNC(=O)OCC1OC(n2ccc(N)nc2=O)CS1 (centres undefined) | >1
77 | NCCCNC(=O)OCC1OC(n2ccc(N)nc2=O)CS1 (centres undefined) | >10
78 | CCOP(=O)(CNC(=O)OCC1OC(n2ccc(N)nc2=O)CS1)OCC (centres undefined) | >1
79 | NCCCCOC(=O)OCC1OC(n2ccc(N)nc2=O)CS1 (centres undefined) | > 100
